# Reference: ChEMBL document CHEMBL3526004, “Interaction of silymarin flavonolignans with organic anion-transporting polypeptides” (Drug Metab Dispos, 2013)
# What was measured:
# [1] = target: T1, Solute carrier organic anion transporter family member 1B3 (Homo sapiens, UniProt Q9NPD5); experiment: Inhibition of OATP1B3 (unknown origin) expressed in HEK293 cells assessed as reduction of [3H]estradiol-17beta-glucuronide uptake at 10 uM after 3 mins by beta-counting; format: ADME, cell-based; conditions: hek293, 0.05 h
# T1 sequence (Q9NPD5 whole entry): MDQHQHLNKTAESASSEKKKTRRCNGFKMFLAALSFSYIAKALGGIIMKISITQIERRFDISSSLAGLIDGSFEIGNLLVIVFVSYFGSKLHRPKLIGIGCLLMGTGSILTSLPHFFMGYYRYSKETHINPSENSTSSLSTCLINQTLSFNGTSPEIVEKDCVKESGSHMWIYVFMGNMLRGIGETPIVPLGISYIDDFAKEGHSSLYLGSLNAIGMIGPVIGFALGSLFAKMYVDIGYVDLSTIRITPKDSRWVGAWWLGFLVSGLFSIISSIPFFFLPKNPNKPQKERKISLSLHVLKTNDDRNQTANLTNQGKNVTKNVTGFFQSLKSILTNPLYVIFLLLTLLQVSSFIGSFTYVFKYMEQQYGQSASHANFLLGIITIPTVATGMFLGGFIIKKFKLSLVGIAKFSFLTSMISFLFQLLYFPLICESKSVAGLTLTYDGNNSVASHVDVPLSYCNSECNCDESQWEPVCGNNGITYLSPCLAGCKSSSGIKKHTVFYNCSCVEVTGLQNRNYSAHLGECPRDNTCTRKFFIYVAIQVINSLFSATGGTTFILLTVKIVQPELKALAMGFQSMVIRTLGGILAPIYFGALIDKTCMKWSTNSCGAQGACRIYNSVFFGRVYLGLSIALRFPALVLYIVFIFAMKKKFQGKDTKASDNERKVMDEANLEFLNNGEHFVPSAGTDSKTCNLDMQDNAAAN
# How it was run: (§1)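 Confluent cells were washed in PBS, then given 1 µM [3H]-E2 17G (OATP1B1, OATP1B3 HEK293) or 1 µM [3H]-E1S (OATP2B1 MDCKII) with 10 µM compound in HBSS pH 7.4 for 3 min at 37°C. Uptake into mock or parental cells was subtracted after protein normalization. Results are % vehicle, mean ± SD of at least three experiments in triplicate.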
# [2] = target: T2, Solute carrier organic anion transporter family member 2B1 (Homo sapiens, UniProt O94956); experiment: Inhibition of OATP2B1 (unknown origin) expressed in MDCK2 cells assessed as reduction of [3H]estrone-3-sulfate uptake at 10 uM after 3 mins by beta-counting; format: ADME, cell-based; conditions: mdck-ii, 0.05 h; how it was run: as §1
# T2 sequence (O94956 whole entry): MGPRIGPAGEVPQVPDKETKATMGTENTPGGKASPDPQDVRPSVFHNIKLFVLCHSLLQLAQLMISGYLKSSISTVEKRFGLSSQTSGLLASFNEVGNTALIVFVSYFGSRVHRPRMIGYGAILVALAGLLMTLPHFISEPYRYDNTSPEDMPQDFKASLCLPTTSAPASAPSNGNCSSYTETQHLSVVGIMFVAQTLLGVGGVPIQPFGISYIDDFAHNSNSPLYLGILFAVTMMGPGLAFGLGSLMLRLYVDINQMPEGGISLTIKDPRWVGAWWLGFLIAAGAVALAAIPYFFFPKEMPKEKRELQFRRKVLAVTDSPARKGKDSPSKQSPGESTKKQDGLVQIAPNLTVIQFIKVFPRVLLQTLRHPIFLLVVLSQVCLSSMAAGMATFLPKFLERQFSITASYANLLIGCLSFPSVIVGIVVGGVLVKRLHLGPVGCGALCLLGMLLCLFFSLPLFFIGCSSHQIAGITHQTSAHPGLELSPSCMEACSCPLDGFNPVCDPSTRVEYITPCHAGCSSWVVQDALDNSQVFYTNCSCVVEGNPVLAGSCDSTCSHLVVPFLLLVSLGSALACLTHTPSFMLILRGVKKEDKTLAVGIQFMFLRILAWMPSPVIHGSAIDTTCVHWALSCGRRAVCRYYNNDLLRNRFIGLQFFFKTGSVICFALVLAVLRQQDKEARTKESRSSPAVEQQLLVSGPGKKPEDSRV
# [3] = target: T3, Solute carrier organic anion transporter family member 1B1 (Homo sapiens, UniProt Q9Y6L6); experiment: Inhibition of OATP1B1 (unknown origin) expressed in HEK293 cells assessed as reduction of [3H]estradiol-17beta-glucuronide uptake at 10 uM after 3 mins by beta-counting; format: ADME, cell-based; conditions: hek293, 0.05 h; how it was run: as §1
# T3 sequence (Q9Y6L6 whole entry): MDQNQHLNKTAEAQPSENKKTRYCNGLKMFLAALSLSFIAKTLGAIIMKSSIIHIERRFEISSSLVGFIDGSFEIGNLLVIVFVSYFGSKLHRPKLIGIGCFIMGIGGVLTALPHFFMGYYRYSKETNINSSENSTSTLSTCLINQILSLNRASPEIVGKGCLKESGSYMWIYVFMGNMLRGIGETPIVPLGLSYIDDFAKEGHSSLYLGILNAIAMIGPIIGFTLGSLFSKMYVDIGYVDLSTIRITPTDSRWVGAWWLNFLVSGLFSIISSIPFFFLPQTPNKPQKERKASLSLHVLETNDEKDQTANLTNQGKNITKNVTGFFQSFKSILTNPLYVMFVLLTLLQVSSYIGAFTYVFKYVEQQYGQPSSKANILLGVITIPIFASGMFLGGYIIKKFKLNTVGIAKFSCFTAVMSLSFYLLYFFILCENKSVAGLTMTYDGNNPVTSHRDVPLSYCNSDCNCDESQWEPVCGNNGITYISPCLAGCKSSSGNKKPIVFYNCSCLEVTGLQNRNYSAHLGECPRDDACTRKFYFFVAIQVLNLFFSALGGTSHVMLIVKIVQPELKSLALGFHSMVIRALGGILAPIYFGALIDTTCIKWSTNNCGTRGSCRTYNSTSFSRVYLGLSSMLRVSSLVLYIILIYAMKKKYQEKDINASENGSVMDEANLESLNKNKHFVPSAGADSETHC
# [4] = target: T3, Solute carrier organic anion transporter family member 1B1; experiment: Inhibition of OATP1B1 (unknown origin) expressed in HEK293 cells assessed as reduction of [3H]estradiol-17beta-glucuronide uptake after 3 mins by beta-counting; format: ADME, cell-based
# How it was run: (§2)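 Transfected HEK293 (G418) or MDCKII (hygromycin B) cells were co-incubated with 0-100 µM compound and [3H]-E2 17G (1 µM, 0.25 µCi/ml; OATP1B1, OATP1B3) or [3H]-E1S (1 µM; OATP2B1) in HBSS pH 7.4, 3 min at 37°C. OATP-negative uptake was subtracted, and results expressed as % vehicle. Two experiments were run in duplicate. IC50 came from non-linear dose-response fits.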
# [5] = target: T1, Solute carrier organic anion transporter family member 1B3; experiment: Inhibition of OATP1B3 (unknown origin) expressed in HEK293 cells assessed as reduction of [3H]estradiol-17beta-glucuronide uptake after 3 mins by beta-counting; format: ADME, cell-based; how it was run: as §2
# [6] = target: T2, Solute carrier organic anion transporter family member 2B1; experiment: Inhibition of OATP2B1 (unknown origin) expressed in MDCK2 cells assessed as reduction of [3H]estrone-3-sulfate uptake after 3 mins by beta-counting; format: ADME, cell-based, MDCK-II; how it was run: as §2
# [7] = target: T3, Solute carrier organic anion transporter family member 1B1; experiment: Inhibition of OATP1B1 (unknown origin) expressed in HEK293 cells assessed as reduction of [3H]estradiol-17beta-glucuronide uptake after 3 mins by beta-counting in presence of OATP inhibitor BSP; format: ADME, cell-based; conditions: hek293, 0.05 h
# [8] = target: T1, Solute carrier organic anion transporter family member 1B3; experiment: Inhibition of OATP1B3 (unknown origin) expressed in HEK293 cells assessed as reduction of [3H]estradiol-17beta-glucuronide uptake after 3 mins by beta-counting in presence of OATP inhibitor BSP; format: ADME, cell-based; conditions: hek293, 0.05 h
# [9] = target: T2, Solute carrier organic anion transporter family member 2B1; experiment: Inhibition of OATP2B1 (unknown origin) expressed in MDCK2 cells assessed as reduction of [3H]estrone-3-sulfate uptake after 3 mins by beta-counting in presence of OATP inhibitor BSP; format: ADME, cell-based; conditions: mdck-ii, 0.05 h
# [10] = Inhibition of OATP-mediated [3H]estradiol-17beta-glucuronide uptake in sandwich-cultured human hepatocytes at 100 uM after 1 day by beta-counting; format: ADME, cell-based, Hepatocyte
# How it was run: (§3)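 Day-1 human hepatocytes (seeded 350,000 cells/well, medium changed after 1 h) rinsed in HBSS at 37°C. Co-incubated with [3H]-E2 17G (1 µM, 1 min) or [3H]-rosuvastatin (0.5 µM, 1.5 min) plus compound or vehicle. Cells were washed in ice-cold HBSS, lysed in 0.5% Triton X-100, and counted by scintillation. Non-OATP accumulation (100 µM BSP) was subtracted. Results are % vehicle, protein-normalized, as mean ± SEM of three experiments in triplicate.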
# [11] = Inhibition of OATP-mediated [3H]rosuvastatin uptake in sandwich-cultured human hepatocytes at 100 uM after 1 day by beta-counting; format: ADME, cell-based, Hepatocyte; how it was run: as §3
# [12] = Inhibition of OATP-mediated [3H]rosuvastatin uptake in sandwich-cultured human hepatocytes at 100 uM after 8 days by beta-counting; format: ADME, cell-based, Hepatocyte
# How it was run: (§4)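 Hepatocytes were overlaid with Matrigel (0.25 mg/ml) on day 1 and cultured to day 8 in ITS/0.1 µM dexamethasone medium, changed daily. Uptake of [3H]-E2 17G (1 µM, 1 min) or [3H]-rosuvastatin (0.5 µM, 1.5 min) was run at 37°C in HBSS with compound or vehicle. The BSP (100 µM) accumulation was subtracted, and the OATP-mediated uptake was expressed as % vehicle, normalized to BCA protein and corrected with cell-free wells.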
# Plasma = experiment: Plasma concentration in patient with chronic noncirrhotic HCV at 420 to 700 mg administered 3 times per day; format: ADME, cell-free; conditions: human
# [13] = Protein binding in rat; format: ADME, organism-based; conditions: in vivo, read-out: PB (converted)
# [14] = Unbound fraction in human plasma; format: ADME, cell-free
# [15] = Cmax at steady state in patient with chronic HCV infection at 140 mg administered 3 times per day; format: ADME, organism-based; set-up: dose 140 mg; conditions: human, in vivo
# [16] = fCmax in portal vein of patient with chronic noncirrhotic HCV infection at 140 mg; format: ADME; conditions: human
# [17] = fCmax in portal vein of patient with chronic noncirrhotic HCV infection at 700 mg; format: ADME; conditions: human
# [18] = Ratio of fCmax in portal vein of patient with chronic noncirrhotic HCV infection at 700 mg to IC50 for OATP1B1 (unknown origin) expressed in HEK293 cells; set-up: species or system Homo sapiens
# [19] = Ratio of fCmax in portal vein of patient with chronic noncirrhotic HCV infection at 140 mg to IC50 for OATP1B1 (unknown origin) expressed in HEK293 cells; set-up: species or system Homo sapiens
# [20] = Ratio of fCmax in portal vein of patient with chronic noncirrhotic HCV infection at 700 mg to IC50 for OATP1B3 (unknown origin) expressed in HEK293 cells; set-up: species or system Homo sapiens
# [21] = Ratio of fCmax in portal vein of patient with chronic noncirrhotic HCV infection at 140 mg to IC50 for OATP1B3 (unknown origin) expressed in HEK293 cells; set-up: species or system Homo sapiens
# [22] = Ratio of fCmax in portal vein of patient with chronic noncirrhotic HCV infection at 700 mg to IC50 for OATP2B1 (unknown origin) expressed in HEK293 cells; set-up: species or system Homo sapiens
# [23] = Ratio of fCmax in portal vein of patient with chronic noncirrhotic HCV infection at 140 mg to IC50 for OATP2B1 (unknown origin) expressed in HEK293 cells; set-up: species or system Homo sapiens
# [24] = Cmax in patient with chronic noncirrhotic HCV infection at 700 mg; format: ADME, organism-based; set-up: dose 700 mg; conditions: human, in vivo
# [25] = Cmax in patient with chronic noncirrhotic HCV infection at 140 mg; format: ADME, organism-based; set-up: dose 140 mg; conditions: human, in vivo
# [26] = Residual OATP-mediated [3H]estradiol-17beta-glucuronide uptake in sandwich-cultured human hepatocytes at 100 uM after 8 days by beta-counting
# [27] = Inhibition of OATP-mediated [3H]estradiol-17beta-glucuronide uptake in sandwich-cultured human hepatocytes at 100 uM after 8 days by beta-counting; format: ADME, cell-based, Hepatocyte; how it was run: as §4
inhibition (INH) [1],inhibition (INH) [2],inhibition (INH) [3],IC50 [4] [µM],IC50 [5] [µM],IC50 [6] [µM],inhibition (INH) [7],inhibition (INH) [8],inhibition (INH) [9],inhibition (INH) [10],inhibition (INH) [11],inhibition (INH) [12],fraction unbound [13],fraction unbound [14],Cmax [15] [µM],fCmax [16] [µM],fCmax [17] [µM],Structure (SMILES),Ratio [18],Ratio [19],Ratio [20],also measured
Active,Active,Active,,,,,,,,,,,,,,,COc1cc([C@@H]2[C@H]3CO[C@@]4(O)C(=O)[C@@H]2C=C([C@H]2Oc5cc(O)cc(O)c5C(=O)[C@@H]2O)[C@@H]34)ccc1O [SILIDIANIN],,,,
Active,Active,Active,9.7,2.7,4.5,Not Active,Not Active,Not Active,Active,Active,Active,0.3,0.05,0.08,0.04,0.22,COc1cc([C@H]2Oc3cc([C@H]4Oc5cc(O)cc(O)c5C(=O)[C@@H]4O)ccc3O[C@@H]2CO)ccc1O [SILYBIN A],0.02,0.004,0.08,concentration (Plasma): 4.2 µM; Ratio [21]: 0.01; Ratio [22]: 0.05; Ratio [23]: 0.01; Cmax [24]: 0.58 µg/mL; Cmax [25]: 0.04 µg/mL; residual activity [26]: 58%
,Active,Active,8.5,5,0.8,Not Active,Not Active,Not Active,Active,Active,Active,0.3,0.05,0.016,0.13,0.7,COc1cc([C@@H]2Oc3cc([C@H]4Oc5cc(O)cc(O)c5C(=O)[C@@H]4O)ccc3O[C@H]2CO)ccc1O [SILYBIN B],0.08,0.02,0.14,inhibition (INH) [27]: Active; Ratio [21]: 0.03; Ratio [22]: 0.88; Ratio [23]: 0.16; Cmax [24]: 0.22 µg/mL; Cmax [25]: 0.008 µg/mL
